Marks after values point to notes of the source that are not given here. Each block holds one compound with its values, some of them ahead of it.
Tests used:
[1] = LC/MS/MS determination of compound levels in liver and ileum, 14 d dosing; assay type: in vivo; conditions: 1-30 mg/kg PO, chow-fed C57Bl6 mice
Summary of the method: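 Chow-fed C57Bl6 mice were dosed PO QD with test compounds at 1-30 mg/kg for 14 d. Weighed liver and ileum were bead-homogenised in 7 volumes of 80/20 ACN/HBSS and centrifuged. Supernatant was dried under nitrogen and reconstituted in 60/40 methanol/10 mmol/L ammonium acetate with 25 nmol/L d5-GCA internal standard, then filtered. Analysis used UHPLC-high-resolution MS in negative ESI with a C18 column at 45 °C and matrix-matched quadratic (1/x) calibration.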

FXR target genes = assay: Hepatic and ileal FXR target gene expression by RNA sequencing, 14 d dosing; assay type: in vivo; conditions: 1-30 mg/kg PO, 2 wk, lean C57Bl6 mice, RNAseq
Summary of the method: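 Lean chow-fed C57Bl6 mice received FXR-agonist test compounds at 1, 3, 10 or 30 mg/kg PO QD for 14 d. Liver and ileum transcriptomes were profiled by RNA sequencing using stranded mRNA libraries on a NextSeq 500. Prototypic FXR target genes were analysed by two-way ANOVA with Bonferroni post-hoc test against untreated (dose 0) animals.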

ob/ob-NASH mice = assay: Liver histology; assay type: in vivo; conditions: 16 wk; for Collagen 1a1 (fibrosis) % fractional area, Before treatment / Galectin-3 (inflammation) % fractional area, Before treatment / Lipid (steatosis) % fractional area, Before treatment: baseline biopsy; for Collagen 1a1 (fibrosis) % fractional area, Before treatment / Galectin-3 (inflammation) % fractional area, Before treatment / Lipid (steatosis) % fractional area, Before treatment / Collagen 1a1 (fibrosis) % fractional area, After treatment / Galectin-3 (inflammation) % fractional area, After treatment / Lipid (steatosis) % fractional area, After treatment: mean ± SE
Summary of the method: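 Biopsy-confirmed ob/ob-NASH mice (AMLN diet; n = 11-12/group, stratified by Col1a1 fibrosis) were dosed orally with vehicle or test compound for 16 wk. Baseline biopsies and terminal left lateral lobe samples were fixed overnight in 4% PFA, paraffin-sectioned at 3 μm, and stained with HE, anti-Col1a1 and anti-galectin-3. Scoring was blinded. Immunoreactive area was expressed as % of parenchymal area after subtracting fat area from adjacent HE sections. Responders had ≥1-point change (χ2 test).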

FXR = conditions: read-out: FXR EC50; in vitro; cited from earlier work
TGR5 = conditions: read-out: TGR5 EC50; in vitro; cited from earlier work
[2] = 10 mg/kg, subjects achieving > 1 points improvement in score from baseline

ileal drug concentration compared to the liver [1]: approximately two-fold
Compound: CC[C@H]1[C@@H](O)[C@@H]2[C@H](CC[C@]3(C)[C@@H]([C@H](C)CCC(=O)O)CC[C@@H]23)[C@@]2(C)CC[C@@H](O)C[C@@H]12 [OCA, obeticholic acid]
hepatic FXR target gene expression (BSEP, OST, CYP8b1, SHP) (FXR target genes): regulated hepatic FXR genes
ileal FXR target gene expression (SHP, FGF-15) (FXR target genes): more pronounced effects
Fibrosis stage: No improvement (number of mice) (ob/ob-NASH mice; 10 mg/kg): 10
Fibrosis stage: With improvement (number of mice) (ob/ob-NASH mice; 10 mg/kg): 2
NAS: No improvement (number of mice) (ob/ob-NASH mice; 10 mg/kg): 8
NAS: With improvement (number of mice) (ob/ob-NASH mice; 10 mg/kg): 4
Collagen 1a1 (fibrosis) % fractional area, Before treatment (ob/ob-NASH mice; 10 mg/kg): 0.9 ± 0.1 % fractional area
Galectin-3 (inflammation) % fractional area, Before treatment (ob/ob-NASH mice; 10 mg/kg): 5.5 ± 0.3 % fractional area
Lipid (steatosis) % fractional area, Before treatment (ob/ob-NASH mice; 10 mg/kg): 33.4 ± 0.8 % fractional area
Collagen 1a1 (fibrosis) % fractional area, After treatment (ob/ob-NASH mice; 10 mg/kg): 9.0 ± 0.6 ^a % fractional area
Galectin-3 (inflammation) % fractional area, After treatment (ob/ob-NASH mice; 10 mg/kg): 5.0 ± 0.2 ^a % fractional area
Lipid (steatosis) % fractional area, After treatment (ob/ob-NASH mice; 10 mg/kg): 31.8 ± 0.4 % fractional area
Fibrosis stage: % improving (ob/ob-NASH mice; [2]): 17%
NAS: % improving (ob/ob-NASH mice; [2]): 33%
Fibrosis stage: No improvement (number of mice) (ob/ob-NASH mice; 30 mg/kg): 7
Fibrosis stage: With improvement (number of mice) (ob/ob-NASH mice; 30 mg/kg): 4
NAS: No improvement (number of mice) (ob/ob-NASH mice; 30 mg/kg): 0
NAS: With improvement (number of mice) (ob/ob-NASH mice; 30 mg/kg): 11
Collagen 1a1 (fibrosis) % fractional area, Before treatment (ob/ob-NASH mice; 30 mg/kg): 1.2 ± 0.2 % fractional area
Galectin-3 (inflammation) % fractional area, Before treatment (ob/ob-NASH mice; 30 mg/kg): 5.5 ± 0.4 % fractional area
Lipid (steatosis) % fractional area, Before treatment (ob/ob-NASH mice; 30 mg/kg): 32.2 ± 1.1 % fractional area
Collagen 1a1 (fibrosis) % fractional area, After treatment (ob/ob-NASH mice; 30 mg/kg): 8.0 ± 0.7 ^a % fractional area
Galectin-3 (inflammation) % fractional area, After treatment (ob/ob-NASH mice; 30 mg/kg): 4.0 ± 0.4 ^a % fractional area
Lipid (steatosis) % fractional area, After treatment (ob/ob-NASH mice; 30 mg/kg): 22.7 ± 1.0 ^a % fractional area
NAS: % improving (ob/ob-NASH mice; 30 mg/kg, subjects achieving > 1 points improvement in score from baseline): 100% ^a

Compound: CC[C@H]1[C@@H](O)[C@@H]2[C@H](C[C@H](O)[C@]3(C)[C@@H]([C@H](C)C[C@H](C)C(=O)O)CC[C@@H]23)[C@@]2(C)CC[C@@H](O)C[C@@H]12 [INT-777]
EC50 (TGR5): […]
